The species named for experiment [1] is Ovis aries. Nature of the experiment: Induction of sheep brain microtubule disassembly by UV spectrophotometric analysis. Summed up: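 Sheep brain tubulin, purified by two assembly/disassembly cycles and held in MES buffer with GTP at pH 6.6, was polymerized at 37 °C for 10 min. Compound was then added to the MTs at 0 °C and depolymerization was followed over the next few minutes by turbidity at 350 nm.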

The subject of experiment [2] is KB. In words: Growth inhibition of human KB cells at 10 uM after 72 hrs by MTS assay. It counts as functional. Particulars: read-out: GI. Summed up: (§1)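 KB cells were grown in DMEM with 25 mM glucose and 10% FCS at 37 °C, 5% CO2, and seeded at 500 cells/well. 24 h later, compound in DMSO (1% final) was added at 10 µM or 1 µM for 72 h; controls received DMSO alone. Runs were in duplicate. Viable cells were read with MTS at 490 nm.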

Experiment [3] addresses T1, Kinesin-like protein KIF23 (Homo sapiens) (UniProt Q02241).
T1 sequence (whole entry): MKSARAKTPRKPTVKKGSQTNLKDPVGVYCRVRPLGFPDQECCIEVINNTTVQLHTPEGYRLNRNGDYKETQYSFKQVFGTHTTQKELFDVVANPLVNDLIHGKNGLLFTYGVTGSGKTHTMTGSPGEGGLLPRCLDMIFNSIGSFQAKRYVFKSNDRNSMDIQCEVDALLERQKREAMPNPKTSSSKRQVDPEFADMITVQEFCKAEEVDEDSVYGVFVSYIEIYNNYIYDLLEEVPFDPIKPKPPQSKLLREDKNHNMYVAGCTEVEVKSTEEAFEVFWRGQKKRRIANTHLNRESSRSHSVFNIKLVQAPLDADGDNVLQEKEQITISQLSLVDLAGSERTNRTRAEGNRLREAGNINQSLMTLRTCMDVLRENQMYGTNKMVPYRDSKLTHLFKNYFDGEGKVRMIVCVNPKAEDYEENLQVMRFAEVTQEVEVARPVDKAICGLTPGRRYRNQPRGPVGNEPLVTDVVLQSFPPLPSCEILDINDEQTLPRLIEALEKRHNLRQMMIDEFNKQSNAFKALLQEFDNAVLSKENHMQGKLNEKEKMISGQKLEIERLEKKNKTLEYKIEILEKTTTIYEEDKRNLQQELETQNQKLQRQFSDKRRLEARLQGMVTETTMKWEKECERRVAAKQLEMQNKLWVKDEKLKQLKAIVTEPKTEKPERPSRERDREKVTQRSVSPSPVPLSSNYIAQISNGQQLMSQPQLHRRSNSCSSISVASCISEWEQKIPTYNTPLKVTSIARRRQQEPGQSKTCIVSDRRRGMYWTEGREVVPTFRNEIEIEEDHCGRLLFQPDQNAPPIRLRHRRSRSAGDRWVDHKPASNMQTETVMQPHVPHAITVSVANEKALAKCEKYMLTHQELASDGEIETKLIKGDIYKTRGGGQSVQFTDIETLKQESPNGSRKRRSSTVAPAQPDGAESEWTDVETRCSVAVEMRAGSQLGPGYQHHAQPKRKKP
Nature of the experiment: Inhibition of porcine brain microtubule-stimulated human recombinant GST-tagged MKLP1 ATPase activity at 15 uM by microplate reader in presence of Mg2+ ATP relative to control. Summed up: (§2)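 Each kinesin motor domain was tested against MT-stimulated ATPase at 22 °C in triplicate, with compounds at 15 µM. Buffer was 7.5 mM PIPES-NaOH pH 7.0 with MgCl2, Taxol, ELIPA reagents and 1.25 mg/mL MTs. Reactions were started with 1 mM Mg2+ATP and read kinetically at 360 nm. Monastrol and AMP-PNP (1 mM) were the controls.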

The target in experiment [4] is T2, Kinesin-like protein KIF20A (Homo sapiens, UniProt O95235).
T2 sequence (O95235 whole entry): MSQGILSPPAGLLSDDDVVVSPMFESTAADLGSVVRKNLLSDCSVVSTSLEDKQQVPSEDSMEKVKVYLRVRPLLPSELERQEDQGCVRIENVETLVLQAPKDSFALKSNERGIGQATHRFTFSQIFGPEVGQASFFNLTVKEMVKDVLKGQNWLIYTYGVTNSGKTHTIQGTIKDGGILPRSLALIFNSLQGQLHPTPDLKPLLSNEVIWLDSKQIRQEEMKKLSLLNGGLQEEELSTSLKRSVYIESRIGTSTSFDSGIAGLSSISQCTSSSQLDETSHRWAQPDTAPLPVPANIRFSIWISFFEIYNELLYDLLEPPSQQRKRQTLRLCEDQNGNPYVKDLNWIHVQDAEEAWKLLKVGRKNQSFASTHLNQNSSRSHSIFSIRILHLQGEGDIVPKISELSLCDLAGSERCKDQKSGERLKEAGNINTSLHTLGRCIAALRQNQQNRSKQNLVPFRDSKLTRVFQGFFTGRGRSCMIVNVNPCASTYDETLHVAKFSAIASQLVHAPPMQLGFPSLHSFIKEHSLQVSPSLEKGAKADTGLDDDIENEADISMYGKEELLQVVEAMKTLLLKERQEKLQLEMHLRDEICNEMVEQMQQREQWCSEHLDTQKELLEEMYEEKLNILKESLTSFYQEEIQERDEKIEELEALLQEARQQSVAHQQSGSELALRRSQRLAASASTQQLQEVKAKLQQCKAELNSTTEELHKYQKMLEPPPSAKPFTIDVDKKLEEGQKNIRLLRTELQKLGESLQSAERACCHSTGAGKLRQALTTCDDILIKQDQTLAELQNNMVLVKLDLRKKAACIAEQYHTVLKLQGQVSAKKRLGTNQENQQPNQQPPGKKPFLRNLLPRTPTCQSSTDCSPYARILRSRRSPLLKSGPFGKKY
In words: Inhibition of N-terminal MKLP2 (56 to 505 residues) ATPase basal activity isolated from human hepatocellular carcinoma cells by pyruvate kinase/lactate dehydrogenase enzyme linked assay.

Experiment [5] has as its target Centromere-associated protein E (Homo sapiens) (UniProt Q02224). Nature of the experiment: Inhibition of porcine brain microtubule-stimulated human recombinant GST-tagged CENP-E ATPase activity at 15 uM by microplate reader in presence of Mg2+ ATP relative to control. A digest of the protocol:
as §2

The test system of experiment [6] is KB. Nature of the experiment: Growth inhibition of human KB cells at 1 uM after 72 hrs by MTS assay. It counts as functional. Particulars: read-out: GI. A digest of the protocol: as §1
The species entered for experiment [7] is Ovis aries. In words: Inhibition of sheep brain tubulin polymerization by UV spectrophotometric analysis. On the set-up: concentration or dose not given beside the values. A digest of the protocol: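 Tubulin purified from sheep brain by two assembly/disassembly cycles, about 2–3 mg/mL in 0.1 M MES, 0.5 mM MgCl2, 1 mM EGTA, 1 mM GTP, pH 6.6. Compound in DMSO added at 0 °C, then moved to a 37 °C thermostated cell. Assembly followed by turbidity at 350 nm for a few min.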

Experiment [8] deals with T2, Kinesin-like protein KIF20A. In words: Inhibition of microtubule-stimulated N-terminal MKLP-2 (56 to 505 residues) ATPase activity isolated from human hepatocellular carcinoma cells by pyruvate kinase/lactate dehydrogenase enzyme linked assay. The note with it: read-out: IC50.

Structures are written as SMILES. Calls of active or inactive are those of the source. No cut-off for these calls is given here. Some results are limits rather than exact numbers.

Experimental findings from ChEMBL document CHEMBL3751740, “New MKLP-2 inhibitors in the paprotrain series: Design, synthesis and biological evaluations” (Bioorg Med Chem, 2016) are described below.

Sequence of Centromere-associated protein E (Homo sapiens) (Q02224 whole entry): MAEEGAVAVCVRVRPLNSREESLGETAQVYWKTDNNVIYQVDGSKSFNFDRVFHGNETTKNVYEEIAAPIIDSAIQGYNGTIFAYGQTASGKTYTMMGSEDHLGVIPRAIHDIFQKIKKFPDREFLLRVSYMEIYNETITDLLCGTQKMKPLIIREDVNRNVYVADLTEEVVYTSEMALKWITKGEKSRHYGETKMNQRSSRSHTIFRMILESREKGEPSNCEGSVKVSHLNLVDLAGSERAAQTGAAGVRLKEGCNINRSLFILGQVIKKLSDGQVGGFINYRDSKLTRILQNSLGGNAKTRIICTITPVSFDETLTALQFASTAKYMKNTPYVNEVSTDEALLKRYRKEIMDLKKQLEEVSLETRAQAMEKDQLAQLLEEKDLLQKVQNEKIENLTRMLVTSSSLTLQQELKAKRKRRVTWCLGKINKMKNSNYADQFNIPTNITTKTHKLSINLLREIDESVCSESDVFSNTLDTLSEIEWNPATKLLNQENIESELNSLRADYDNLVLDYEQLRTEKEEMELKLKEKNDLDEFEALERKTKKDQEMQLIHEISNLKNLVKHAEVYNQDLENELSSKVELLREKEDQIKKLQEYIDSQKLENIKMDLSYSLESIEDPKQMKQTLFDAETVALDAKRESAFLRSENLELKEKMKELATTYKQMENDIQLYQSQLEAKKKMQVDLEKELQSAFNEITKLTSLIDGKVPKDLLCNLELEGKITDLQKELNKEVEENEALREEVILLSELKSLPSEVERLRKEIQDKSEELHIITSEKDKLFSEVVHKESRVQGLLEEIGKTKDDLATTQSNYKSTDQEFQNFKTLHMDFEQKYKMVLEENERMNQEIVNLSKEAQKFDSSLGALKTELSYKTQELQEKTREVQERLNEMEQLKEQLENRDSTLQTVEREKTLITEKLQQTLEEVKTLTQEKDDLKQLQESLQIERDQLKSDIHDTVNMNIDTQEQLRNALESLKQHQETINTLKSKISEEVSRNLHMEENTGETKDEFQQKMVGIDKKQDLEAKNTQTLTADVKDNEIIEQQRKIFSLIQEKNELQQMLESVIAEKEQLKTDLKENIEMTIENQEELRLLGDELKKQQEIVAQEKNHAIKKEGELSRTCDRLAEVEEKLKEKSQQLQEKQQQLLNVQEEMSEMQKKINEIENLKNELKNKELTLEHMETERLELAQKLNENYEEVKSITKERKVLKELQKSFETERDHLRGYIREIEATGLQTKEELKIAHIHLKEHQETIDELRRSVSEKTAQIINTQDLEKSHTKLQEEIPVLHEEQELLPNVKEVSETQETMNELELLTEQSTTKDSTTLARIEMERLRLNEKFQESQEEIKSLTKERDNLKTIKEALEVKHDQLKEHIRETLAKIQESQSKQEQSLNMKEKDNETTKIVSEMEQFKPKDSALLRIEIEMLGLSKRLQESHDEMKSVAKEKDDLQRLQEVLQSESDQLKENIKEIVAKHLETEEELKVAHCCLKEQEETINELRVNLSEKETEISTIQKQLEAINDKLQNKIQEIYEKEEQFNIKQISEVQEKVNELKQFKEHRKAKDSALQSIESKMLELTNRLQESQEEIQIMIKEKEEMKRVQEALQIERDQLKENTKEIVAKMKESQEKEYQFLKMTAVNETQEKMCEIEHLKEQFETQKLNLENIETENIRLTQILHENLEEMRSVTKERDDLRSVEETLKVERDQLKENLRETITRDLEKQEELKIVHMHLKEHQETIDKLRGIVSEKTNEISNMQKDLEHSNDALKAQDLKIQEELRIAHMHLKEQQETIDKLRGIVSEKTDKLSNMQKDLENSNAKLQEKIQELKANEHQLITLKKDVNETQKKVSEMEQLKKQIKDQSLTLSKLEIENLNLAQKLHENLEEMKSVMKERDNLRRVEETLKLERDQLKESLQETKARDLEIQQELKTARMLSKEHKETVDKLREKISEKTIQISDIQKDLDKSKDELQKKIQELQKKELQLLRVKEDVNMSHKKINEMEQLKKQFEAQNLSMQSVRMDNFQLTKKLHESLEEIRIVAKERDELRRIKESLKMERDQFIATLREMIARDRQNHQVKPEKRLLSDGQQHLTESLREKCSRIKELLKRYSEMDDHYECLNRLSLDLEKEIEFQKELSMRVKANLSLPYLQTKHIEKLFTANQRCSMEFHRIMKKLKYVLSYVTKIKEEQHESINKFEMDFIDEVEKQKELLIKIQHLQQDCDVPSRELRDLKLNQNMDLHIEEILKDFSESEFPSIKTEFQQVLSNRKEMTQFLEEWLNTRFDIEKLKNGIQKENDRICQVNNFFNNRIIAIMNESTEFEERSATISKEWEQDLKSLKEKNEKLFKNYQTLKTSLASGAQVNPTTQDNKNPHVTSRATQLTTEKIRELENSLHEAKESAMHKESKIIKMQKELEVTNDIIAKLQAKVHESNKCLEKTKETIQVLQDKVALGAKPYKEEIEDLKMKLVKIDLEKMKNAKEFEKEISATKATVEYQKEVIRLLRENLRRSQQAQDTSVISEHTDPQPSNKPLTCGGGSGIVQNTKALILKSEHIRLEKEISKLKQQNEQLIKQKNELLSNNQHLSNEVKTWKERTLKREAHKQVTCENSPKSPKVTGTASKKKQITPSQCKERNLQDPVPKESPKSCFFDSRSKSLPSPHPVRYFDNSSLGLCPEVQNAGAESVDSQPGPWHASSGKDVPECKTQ

With `COc1ccc2c(/C(C#N)=C/c3cccnc3)c[nH]c2c1`, the result in the experiment listed under Ovis aries [1] was inactive. Also, the inhibition of growth at 10 µM in the experiment on KB [2] came out at 87%. Also, the inhibition is under 20% in experiment [3], under 20% in experiment [5] and 54% in the experiment filed under Ovis aries [7] (concentration not given here). In addition, the IC50 in experiment [4] (read-out: IC50) came out at 5.6 µM; in experiment [8], 5.4 µM. The inhibition of growth at 1 µM in the experiment on KB [6] was 78%.
As to `N#C/C(=C\c1ccc2c(c1)OCO2)c1c[nH]c2ccccc12`, in the experiment listed under Ovis aries [1], the outcome was inactive. Also, in the experiment on KB [2], the inhibition of growth at 10 µM amounted to 100%. The inhibition is under 20% in experiment [3], under 20% in experiment [5] and 35% in the experiment listed under Ovis aries [7] (concentration not given here). Besides, the IC50 was 14.3 µM in experiment [4] (read-out: IC50) and 5.1 µM in experiment [8]. In the experiment with KB [6], the inhibition of growth at 1 µM was 11%.
`COc1ccc2[nH]cc(/C(C#N)=C/c3cccnc3)c2c1`: the inhibition of growth at 10 µM in the experiment with KB [2] is 57%. In addition, the inhibition in experiment [3] and in experiment [5] was under 20% in each case. For the same molecule, the half-maximal inhibitory concentration (IC50) in experiment [4] (read-out: IC50) worked out at 1.2 µM; in experiment [8], 0.23 µM. Also, in the experiment listed under Ovis aries [7], the inhibition entry is “inactive”.
On to `COc1cccc2[nH]cc(/C(C#N)=C/c3cccnc3)c12`, for which the result in the experiment filed under Ovis aries [1] was inactive. Besides, the inhibition of growth at 10 µM in the experiment on KB [2] amounted to 27%. Also, the inhibition in experiment [3] and in experiment [5] was under 20% in each case. For the same molecule, the IC50 in experiment [4] (read-out: IC50) worked out at 4.2 µM; in experiment [8], 3.3 µM. Further, in the experiment filed under Ovis aries [7], the inhibition result was “inactive”.
As to `CCOC(=O)C1=C(C)NC(=S)NC1c1cccc(O)c1` (stereo not drawn), the inhibition in experiment [3] and in experiment [5] was under 20% throughout.
As for `N#C/C(=C\c1cccnc1)c1c[nH]c2ccc(OCc3ccccc3)cc12`, the outcome in the experiment filed under Ovis aries [1] was inactive. The inhibition of growth at 10 µM in the experiment on KB [2] stood at 57%. Also, the inhibition was under 20% in experiment [3], under 20% in experiment [5] and 12% in the experiment listed under Ovis aries [7] (concentration not given here). Besides, the IC50 entry in experiment [4] was “Not Active”; in experiment [8], 1.3 µM.
